pIC50: −log10 of the molar value. ≈ marks a conversion by molar mass, not a printed value.
Legend:
[1] = tested on: Mycobacterium tuberculosis; assay: Antimycobacterial activity against Mycobacterium tuberculosis H37Rv in liquid broth culture medium; format: functional
Procedure, shortened: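 M. tuberculosis H37Rv replicating in liquid broth culture medium; MIC80 determined, i.e. concentration inhibiting 80% of growth.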

[2] = tested on: Mycobacterium tuberculosis; assay: Antimycobacterial activity against Mycobacterium tuberculosis H37Rv in macrophages; format: functional
Procedure, shortened: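 M. tuberculosis H37Rv replicating inside macrophages; intracellular MIC80 determined, i.e. concentration inhibiting 80% of growth.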

[3] = Half life in human liver microsomes; format: ADME
Procedure, shortened: (§1)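 Metabolic stability measured by incubation in human or mouse liver microsomal preparations; half-life reported.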

[4] = Half life in mouse liver microsomes; format: ADME; procedure, shortened: as §1
Cytochrome P450 3A4 = Cytochrome P450 3A4 (Homo sapiens, UniProt P08684); assay: Inhibition of recombinant CYP3A4 (unknown origin) by LC/MS/MS analysis; format: ADME
Sequence of Cytochrome P450 3A4 (P08684 whole entry): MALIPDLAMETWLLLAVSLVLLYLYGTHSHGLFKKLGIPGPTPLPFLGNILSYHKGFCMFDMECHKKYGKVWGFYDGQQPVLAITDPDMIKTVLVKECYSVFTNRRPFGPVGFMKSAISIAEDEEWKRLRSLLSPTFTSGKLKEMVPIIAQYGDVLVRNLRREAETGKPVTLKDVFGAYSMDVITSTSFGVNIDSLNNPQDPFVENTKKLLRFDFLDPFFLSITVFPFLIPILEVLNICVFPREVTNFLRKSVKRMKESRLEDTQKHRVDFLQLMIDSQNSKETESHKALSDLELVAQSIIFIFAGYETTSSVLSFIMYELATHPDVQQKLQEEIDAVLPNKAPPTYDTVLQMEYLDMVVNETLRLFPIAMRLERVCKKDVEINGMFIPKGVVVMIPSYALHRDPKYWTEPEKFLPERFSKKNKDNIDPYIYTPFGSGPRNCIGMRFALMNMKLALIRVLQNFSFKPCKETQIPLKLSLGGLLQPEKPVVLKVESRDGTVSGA
Procedure, shortened: (§2)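 Recombinant CYP enzymes (5 pmol/mL) with substrate, in 100 mM potassium phosphate pH 7.4, 3.3 mM MgCl2, with or without 1 mM NADPH; incubated 10 min (CYP1A2, CYP2C9), 20 min (CYP2C19, CYP2D6), or 3 min (CYP3A4); stopped with cold stop solution containing tolbutamide internal standard; metabolite measured by LC-MS/MS.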

Cytochrome P450 2D6 = Cytochrome P450 2D6 (Homo sapiens, UniProt P10635); assay: Inhibition of recombinant CYP2D6 (unknown origin) by LC/MS/MS analysis; format: ADME; procedure, shortened: as §2
Sequence of Cytochrome P450 2D6 (P10635 whole entry): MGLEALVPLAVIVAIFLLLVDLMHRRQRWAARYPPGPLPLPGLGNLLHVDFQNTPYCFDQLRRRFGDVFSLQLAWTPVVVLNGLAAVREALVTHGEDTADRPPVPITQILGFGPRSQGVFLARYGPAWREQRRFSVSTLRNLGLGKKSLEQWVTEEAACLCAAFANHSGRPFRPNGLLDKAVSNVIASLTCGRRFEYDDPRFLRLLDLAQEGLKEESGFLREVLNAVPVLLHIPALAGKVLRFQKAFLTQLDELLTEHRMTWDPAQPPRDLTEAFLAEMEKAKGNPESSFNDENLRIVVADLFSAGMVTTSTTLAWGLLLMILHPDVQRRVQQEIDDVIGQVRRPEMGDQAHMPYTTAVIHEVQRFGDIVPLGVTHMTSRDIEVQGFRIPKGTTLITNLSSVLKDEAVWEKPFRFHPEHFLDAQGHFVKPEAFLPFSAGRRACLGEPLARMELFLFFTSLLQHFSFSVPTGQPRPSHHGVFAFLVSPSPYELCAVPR

Cytochrome P450 1A2 = target: T1, Cytochrome P450 1A2 (Homo sapiens, UniProt P05177); assay: Inhibition of recombinant CYP1A2 (unknown origin) by LC/MS/MS analysis; format: ADME; procedure, shortened: as §2
T1 sequence (P05177 whole entry): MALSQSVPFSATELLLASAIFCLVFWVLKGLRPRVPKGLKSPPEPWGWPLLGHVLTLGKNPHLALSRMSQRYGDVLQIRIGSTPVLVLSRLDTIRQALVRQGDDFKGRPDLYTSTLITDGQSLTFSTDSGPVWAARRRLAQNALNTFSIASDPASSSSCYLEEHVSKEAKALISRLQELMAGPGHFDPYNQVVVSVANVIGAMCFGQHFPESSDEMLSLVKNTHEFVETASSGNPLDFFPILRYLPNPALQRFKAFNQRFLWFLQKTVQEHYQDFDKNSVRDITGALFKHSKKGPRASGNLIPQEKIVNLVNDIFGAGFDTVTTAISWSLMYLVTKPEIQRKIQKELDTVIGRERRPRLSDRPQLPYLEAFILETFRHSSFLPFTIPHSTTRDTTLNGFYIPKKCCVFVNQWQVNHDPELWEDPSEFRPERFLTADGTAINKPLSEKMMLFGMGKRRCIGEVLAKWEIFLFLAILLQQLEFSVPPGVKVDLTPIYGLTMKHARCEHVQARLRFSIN

Cytochrome P450 2C9 = Cytochrome P450 2C9 (Homo sapiens, UniProt P11712); assay: Inhibition of recombinant CYP2C9 (unknown origin) by LC/MS/MS analysis; format: ADME; procedure, shortened: as §2
Sequence of Cytochrome P450 2C9 (P11712 whole entry): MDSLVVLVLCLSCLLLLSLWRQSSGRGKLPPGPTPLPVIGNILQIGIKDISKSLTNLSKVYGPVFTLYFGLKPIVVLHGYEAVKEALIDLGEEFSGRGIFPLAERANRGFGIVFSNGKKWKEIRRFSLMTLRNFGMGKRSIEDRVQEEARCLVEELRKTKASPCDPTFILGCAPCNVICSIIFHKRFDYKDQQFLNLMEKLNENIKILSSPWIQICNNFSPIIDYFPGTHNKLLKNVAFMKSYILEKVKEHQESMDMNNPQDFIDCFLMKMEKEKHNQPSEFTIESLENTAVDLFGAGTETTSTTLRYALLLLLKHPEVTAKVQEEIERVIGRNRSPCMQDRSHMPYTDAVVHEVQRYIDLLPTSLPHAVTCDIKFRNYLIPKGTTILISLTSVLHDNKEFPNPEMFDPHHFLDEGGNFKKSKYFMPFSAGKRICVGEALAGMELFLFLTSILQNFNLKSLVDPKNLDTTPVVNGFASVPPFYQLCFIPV

Cytochrome P450 2C19 = Cytochrome P450 2C19 (Homo sapiens, UniProt P33261); assay: Inhibition of recombinant CYP2C19 (unknown origin) by LC/MS/MS analysis; format: ADME; procedure, shortened: as §2
Sequence of Cytochrome P450 2C19 (P33261 whole entry): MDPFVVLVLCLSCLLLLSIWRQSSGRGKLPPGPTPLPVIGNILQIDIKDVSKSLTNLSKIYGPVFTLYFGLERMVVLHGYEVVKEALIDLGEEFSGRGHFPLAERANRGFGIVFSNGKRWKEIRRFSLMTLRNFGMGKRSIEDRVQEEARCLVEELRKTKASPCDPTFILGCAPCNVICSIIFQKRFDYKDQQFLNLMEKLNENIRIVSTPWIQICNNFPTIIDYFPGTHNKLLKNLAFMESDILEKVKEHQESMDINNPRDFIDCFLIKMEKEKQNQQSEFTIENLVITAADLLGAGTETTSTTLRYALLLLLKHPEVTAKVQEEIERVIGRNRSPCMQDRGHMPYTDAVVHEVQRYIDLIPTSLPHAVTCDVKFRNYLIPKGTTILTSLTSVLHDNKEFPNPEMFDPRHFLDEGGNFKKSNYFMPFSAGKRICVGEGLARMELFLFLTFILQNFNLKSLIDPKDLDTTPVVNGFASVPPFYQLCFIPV

[5] = Solubility of the compound in phosphate buffer at pH 7.4; format: physicochemical
[6] = Solubility of the compound in aqueous solution at pH 2.1; format: physicochemical
[7] = tested on: Mycobacterium tuberculosis; assay: Antimycobacterial activity against Mycobacterium tuberculosis H37Rv infected in BALB/c mouse assessed as lung bacterial load at 15 mg/kg administered 3 weeks after infection via oral gavage for 28 days, five times per week measured per lung (reference value: 7.24 +/- 0.17 log10 CFU); format: functional
Procedure, shortened: (§3)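 BALB/c mice infected intranasally with 2 x10^2 to 2 x 10^3 CFU M. tuberculosis H37Rv; oral gavage treatment started 3 weeks post-infection, given five times per week for 28 days; lung bacterial burden enumerated as log10 CFU per lung; values reported ± spread; untreated infected mice as baseline.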

[8] = tested on: Mycobacterium tuberculosis; assay: Antimycobacterial activity against Mycobacterium tuberculosis H37Rv infected in BALB/c mouse assessed as lung bacterial load administered 3 weeks after infection via oral gavage for 28 days, five times per week measured per lung; format: functional, organism-based; procedure, shortened: as §3
[9] = Elimination half life in mouse at 2 mg/kg, iv; format: ADME, organism-based; set-up: dose 2 mg/kg, route intravenous; conditions: in vivo, read-out: beta t1/2 (converted)
Procedure, shortened: (§4)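 Mice dosed at 2 mg/kg i.v. and 10 mg/kg p.o.; plasma sampled and PK parameters (half-life, clearance, volume of distribution, Cmax, Tmax, AUC, oral bioavailability) derived from the plasma concentration–time profiles.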

[10] = Clearence in mouse at 2 mg/kg, iv; format: ADME, organism-based; set-up: dose 2 mg/kg, route intravenous; conditions: in vivo; procedure, shortened: as §4
[11] = Volume of distribution at steady state in mouse at 2 mg/kg, iv; format: ADME, organism-based; set-up: dose 2 mg/kg, route intravenous; conditions: in vivo, read-out: Vdss; procedure, shortened: as §4
[12] = Cmax in mouse at 10 mg/kg, po; format: ADME, organism-based; set-up: dose 10 mg/kg, route oral; conditions: in vivo; procedure, shortened: as §4
[13] = Tmax in mouse at 10 mg/kg, po; format: ADME, organism-based; set-up: dose 10 mg/kg, route oral; conditions: in vivo; procedure, shortened: as §4
[14] = AUC (0 to infinity) in mouse at 10 mg/kg, po; format: ADME, organism-based; set-up: time infinity, dose 10 mg/kg, route oral; conditions: plasma; procedure, shortened: as §4
[15] = Oral bioavailability in mouse at 10 mg/kg; format: ADME, organism-based; conditions: in vivo; procedure, shortened: as §4
[16] = Half life in mouse at 10 mg/kg, po; format: ADME, organism-based; set-up: dose 10 mg/kg, route oral; conditions: in vivo; procedure, shortened: as §4
[17] = tested on: Mycobacterium tuberculosis; assay: Antimycobacterial activity against Mycobacterium tuberculosis H37Rv infected in BALB/c mouse assessed as lung bacterial load at 2 mg/kg administered 3 weeks after infection via oral gavage for 28 days, five times per week measured per lung (reference value: 7.24 +/- 0.17 log10 CFU); format: functional; procedure, shortened: as §3
[18] = tested on: Mycobacterium tuberculosis; assay: Antimycobacterial activity against Mycobacterium tuberculosis H37Rv infected in BALB/c mouse assessed as lung bacterial load at 10 mg/kg administered 3 weeks after infection via oral gavage for 28 days, five times per week measured per lung (reference value: 7.24 +/- 0.17 log10 CFU); format: functional; procedure, shortened: as §3
[19] = tested on: Mycobacterium tuberculosis; assay: Antimycobacterial activity against Mycobacterium tuberculosis H37Rv infected in BALB/c mouse assessed as lung bacterial load at 50 mg/kg administered 3 weeks after infection via oral gavage for 28 days, five times per week measured per lung (reference value: 7.24 +/- 0.17 log10 CFU); format: functional; procedure, shortened: as §3

Structure (SMILES)	MIC80 [1]	MIC80 [2]	half-life [3]	half-life [4]	pIC50 (Cytochrome P450 3A4)	pIC50 (Cytochrome P450 2D6)	pIC50 (Cytochrome P450 1A2)	pIC50 (Cytochrome P450 2C9)	pIC50 (Cytochrome P450 2C19)	solubility [5]	solubility [6]	half-life [9]	clearance [10]	Vd [11]	Cmax [12]	Tmax [13]	AUC(0-inf) [14]	bioavailability [15]	half-life [16]	also measured
CCc1nc2ccc(Cl)cn2c1C(=O)NCc1ccc(N2CCC(c3ccc(Cl)cc3)CC2)cc1	4.1 nM (≈ 2.08 ng/mL)	1.3 nM (≈ 0.66 ng/mL)	0.965 h	1.93 h	< 4.40	< 4.40	< 4.40	6.59	5.17	2.59 µg/mL (≈ 5.1 µM)	39.7 µg/mL (≈ 78.3 µM)	–	–	–	–	–	–	–	–	–
CCc1nc2ccc(Cl)cn2c1C(=O)NCc1ccc(N2CCC(c3ccc(F)cc3)CC2)cc1	< 0.5 nM	0.36 nM (≈ 0.177 ng/mL)	1.04 h	0.338 h	< 4.40	< 4.40	< 4.40	< 4.40	< 4.40	3.99 µg/mL (≈ 8.13 µM)	38.5 µg/mL (≈ 78.5 µM)	–	–	–	–	–	–	–	–	–
NNC(=O)c1ccncc1 [ISONIAZID]	449 nM (≈ 61.6 ng/mL)	617 nM (≈ 84.6 ng/mL)	–	–	–	–	–	–	–	–	–	–	–	–	–	–	–	–	–	log10cfu [7]: 5.01; inhibition [8]: Dose-dependent effect
CCc1nc2cc(Cl)ccn2c1C(=O)NCc1ccc(N2CCN(c3ccc(F)cc3)CC2)cc1	5.7 nM (≈ 2.8 ng/mL)	0.3 nM (≈ 0.148 ng/mL)	> 2 h	0.555 h	< 4.40	< 4.40	< 4.40	< 4.40	< 4.40	–	–	6.15 h	1.9 mL/min/kg	0.877 L/kg	4450 ng/mL	2 h	59600 ng·h/mL	69.9%	9.4 h	–
CCc1nc2ccc(Cl)cn2c1C(=O)NCc1ccc(N2CCN(c3ccc(F)cc3)CC2)cc1	< 0.5 nM	0.3 nM (≈ 0.148 ng/mL)	> 2 h	0.555 h	6.31	< 4.40	< 4.40	5.88	5.88	1.31 µg/mL (≈ 2.66 µM)	38.5 µg/mL (≈ 78.3 µM)	–	–	–	–	–	–	–	–	–
CCc1nc2ccc(Cl)cn2c1C(=O)NCc1ccc(N2CCN(c3ccc(OC(F)(F)F)cc3)CC2)cc1	< 0.5 nM	0.23 nM (≈ 0.128 ng/mL)	> 2 h	> 1 h	4.94	< 4.40	< 4.40	6.24	< 4.40	1.1 µg/mL (≈ 1.97 µM)	12.1 µg/mL (≈ 21.6 µM)	–	–	–	–	–	–	–	–	–
CCc1nc2ccc(Cl)cn2c1C(=O)NCc1ccc(N2CCC(c3ccc(OC(F)(F)F)cc3)CC2)cc1 [TELACEBEC]	4 nM (≈ 2.23 ng/mL)	1.43 nM (≈ 0.797 ng/mL)	> 2 h	> 2 h	< 4.00	< 4.00	< 4.00	< 4.00	< 4.00	1.71 µg/mL (≈ 3.07 µM)	41.5 µg/mL (≈ 74.5 µM)	16.5 h	4 mL/min/kg	5.27 L/kg	1490 ng/mL	2 h	44100 ng·h/mL	90.7%	23.4 h	–
CCc1nc2cc(Cl)ccn2c1C(=O)NCc1ccc(N2CCC(c3ccc(OC(F)(F)F)cc3)CC2)cc1	4 nM (≈ 2.23 ng/mL)	3.7 nM (≈ 2.06 ng/mL)	> 2 h	> 2 h	< 4.00	< 4.00	< 4.00	6.85	6.54	1.32 µg/mL (≈ 2.37 µM)	55.8 µg/mL (≈ 100 µM)	62.3 h	3.15 mL/min/kg	14.3 L/kg	1990 ng/mL	2 h	27300 ng·h/mL	80.2%	21.3 h	log10cfu [17]: 6.23; log10cfu [18]: 5.72; log10cfu [19]: 5.65; inhibition [8]: Dose-dependent effect
